Measured values of several laboratories.
pIC50: −log10 of the molar value.
Effect on: cell growth or viability

With `Cc1ccc2nc(-c3ccncc3)[nH]c2c1` the pIC50 was 4.13 (MDA-MB-231; MTT; 48 h).
For `Oc1c(I)cc(Cl)c2cccnc12`, the pIC50 was 4.19 (BEL-7404; MTT; 48 h).
With `C/C=C(/C)C(=O)OC[C@H]1[C@@H](Cc2ccc(C(F)(F)F)cc2)CO[C@@H]1c1ccc(OC)c(OC)c1` the pIC50 was 4.70 (rat VSMC; resazurin; 48 h).
With `Nc1ncc(-c2cnn(C3CCNCC3)c2)cc1-c1nnc(CC2CC2)o1` the pIC50 was 6.19 (CMK; trypan blue; 72 h).
`COC(=O)CN=c1scc(-c2ccccc2)n1-c1ccccc1` gave a pIC50 of less than 4.00 (Panc 04.03; MTT; 72 h).
With `O=C(O)/C=C/c1ccc(O)cc1` the pIC50 was less than 4.30 (A-375; MTT).
For `Cc1ccc2nc(-c3ccco3)[nH]c2c1`, the pIC50 was less than 4.00 (MDA-MB-231; MTT; 48 h).
`COc1c2ccoc2c(OCC=C(C)C)c2oc(=O)ccc12` has a pIC50 of less than 4.00 (MRC5; MTT; 72 h).
`Oc1ccc(Nc2nc(-c3ccc(Cl)cc3)cs2)cc1` gave a pIC50 of less than 4.00 (FF2441; MTS; 24 h).
With `Cc1ccc2nc(-c3ccc([N+](=O)[O-])cc3)[nH]c2c1` the pIC50 was 4.75 (MDA-MB-231; MTT; 48 h).
`COC(=O)CN=c1scc(-c2ccccc2)n1-c1ccc(OC)cc1` has a pIC50 of 4.12 (Panc 04.03; MTT; 72 h).
For `c1cnc2c(c1)ccc1cccnc12`, the pIC50 was less than 4.30 (BEL-7404; MTT; 48 h).
The pIC50 of `COc1cc(C)cc2oc(-c3cccc(Br)c3)cc(=O)c12` is reported as 3.98 (HS27; MTT; 24 h).
For `C=CCn1c(-c2ccc([N+](=O)[O-])cc2)nc2ccc(C)cc21`, the pIC50 was less than 4.00 (MDA-MB-231; MTT).
With `COc1cc(C)c(-c2c(C)cc(OC)c3c(=O)cc(-c4ccccc4)oc23)c2oc(-c3ccccc3)cc(=O)c12` the pIC50 was less than 3.70 (HS27; MTT; 24 h).
`C/C=C(/C)C(=O)OC[C@H]1[C@@H](Cc2ccc(C(F)(F)F)cc2)CO[C@@H]1c1ccccc1` gave a pIC50 of 5.38 (rat VSMC; resazurin; 48 h).
`CCCCC[C@H](O)CC(=O)CCc1ccc(O)c(OC)c1` has a pIC50 of 3.52 (MRC5; SRB).
The pIC50 of `COC(=O)CN=c1scc(-c2ccccc2)n1-c1ccc(C)cc1` is reported as 5.21 (SiHa; MTT; 72 h).
For `COc1cc(OC)c2c(=O)cc(-c3ccc(N(C)C)cc3)oc2c1-c1c(OC)cc(OC)c2c(=O)cc(-c3ccc(N(C)C)cc3)oc12`, the pIC50 was less than 3.70 (HS27; MTT; 24 h).
`Cc1ccc2nc(-c3cccc([N+](=O)[O-])c3)[nH]c2c1` has a pIC50 of less than 4.00 (MDA-MB-231; MTT; 48 h).
`CC(=O)c1ccc(/N=N/c2cc(/C=C/C(=O)O)ccc2O)cc1` gave a pIC50 of less than 4.30 (A-375; MTT).
`CCOc1cc(-c2nc3ccc(C)cc3[nH]2)ccc1O` has a pIC50 of less than 4.00 (MDA-MB-231; MTT; 48 h).
With `COc1cc(C)c(-c2c(C)cc(OC)c3c(=O)cc(-c4ccc(C(F)(F)F)cc4)oc23)c2oc(-c3ccc(C(F)(F)F)cc3)cc(=O)c12` the pIC50 was less than 3.70 (HS27; MTT; 24 h).
`Clc1ccnc2c1ccc1c(Cl)ccnc12` has a pIC50 of less than 4.30 (BEL-7404; MTT; 48 h).
With `Cl.Oc1cccc2c1[nH]c1c(C3=CC4(O)CC/C=C\CCCCN5CCC3C3(CC6/C=C\CCCCN6C43)C5)nccc12` (single isomer, unassigned; (+)) the IC50 was 1.85 µg/mL (LLC-PK11; neutral red; 48 h).
`Nc1nc(Nc2ccc3c(c2)CC[C@@H](N2CCCC2)CC3)nn1-c1cc2c(nn1)-c1ccccc1CCC2` has a pIC50 of 5.65 (CMK; trypan blue; 72 h).
With `COc1ccc(C[C@H]2CO[C@H](c3ccc(OC)c(OC)c3)[C@H]2COC(=O)CC(C)C)cc1OC` the pIC50 was 4.51 (rat VSMC; resazurin; 48 h).
`COC(=O)CN=c1scc(-c2ccccc2)n1-c1ccccc1[N+](=O)[O-]` has a pIC50 of 5.17 (SiHa; MTT; 72 h).
`Cc1ccc2nc(-c3ccc(F)cc3)n(Cc3ccccc3)c2c1` has a pIC50 of 4.54 (MDA-MB-231; MTT).
For `COC(=O)CN=c1scc(-c2ccccc2)n1-c1ccccc1C`, the pIC50 was less than 4.00 (Panc 04.03; MTT; 72 h).
For `COc1cc(OC)c2c(=O)cc(-c3ccccc3Br)oc2c1`, the pIC50 was less than 3.70 (HS27; MTT; 24 h).
The pIC50 of `CC(=O)c1cccc(N=Nc2c(C(=O)O)cc(O)c(O)c2O)c1` is reported as 4.92 (A-375; MTT).
With `Cc1ccc2c(Cl)cc(Cl)c(O)c2n1` the pIC50 was less than 4.00 (BEL-7404; MTT; 48 h).
The pIC50 of `COc1ccc(-c2cc(=O)c3c(OC)cc(C)cc3o2)cc1` is reported as less than 3.70 (HS27; MTT; 24 h).
With `COc1ccc(C(=O)O[C@@H]2CN3Cc4c(cc5c(c4OC)OCO5)[C@@]24C=C[C@H](OC)C[C@@H]34)cc1OC` the pIC50 was 5.21 (MRC5; WST-1).
`Oc1c(I)cc(I)c2cccnc12` gave a pIC50 of less than 4.00 (BEL-7404; MTT; 48 h).
With `COc1cc(C)cc2oc(-c3ccccc3)cc(=O)c12` the pIC50 was less than 3.70 (HS27; MTT; 24 h).
The pIC50 of `COC(=O)CN=c1scc(-c2ccccc2)n1-c1ccccc1OC` is reported as 5.38 (SiHa; MTT; 72 h).
`COc1cc(C)c(-c2c(C)cc(OC)c3c(=O)cc(-c4ccccc4Br)oc23)c2oc(-c3ccccc3Br)cc(=O)c12` gave a pIC50 of less than 3.70 (HS27; MTT; 24 h).
With `Cc1ccc2nc(-c3cccc(O)c3)[nH]c2c1` the pIC50 was less than 4.00 (MDA-MB-231; MTT; 48 h).
